The source of these data is ChEMBL document CHEMBL1765020, “Synthesis and structure-affinity relationships of novel dibenzylideneacetone derivatives as probes for β-amyloid plaques” (J Med Chem, 2011).

pKi: −log10 of the molar value.

This assay is described as follows: Displacement of [125I]IMPY from amyloid beta (1 to 42) aggregate after 2 hrs by gamma counting. In outline: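 Competition binding in 1 mL PBS (0.2 M, pH 7.4). Aggregated Aβ1-42 fibrils (60 nM final) with [125I]IMPY and inhibitor at 10^-5 to 10^-10 M, added in ethanol. Nonspecific binding was defined with 1 μM IMPY. Incubated 2 h at 37 °C with shaking, then vacuum-filtered through glass fibre filters and the bound fraction gamma-counted. IC50 was converted to Ki by Cheng-Prusoff; triplicate, mean ± SD.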
Background: Loss of bound radioactivity is the signal in a displacement assay; it reports binding, not function.

The pKi is the negative decadic logarithm of the Ki, by convention in mol/L. A high value points to a low Ki. In turn, `CN(C)c1ccc(/C=C/C(=O)/C=C/c2ccccn2)cc1` gave a pKi of 7.64.

With `CN(C)c1ccc(/C=C/C(=O)/C=C/c2ccc(Cl)cc2)cc1`, the pKi was 8.96.

Turning to `CN(C)c1ccc(/C=C/C(=O)/C=C/c2ccc(-c3ccc(Br)s3)s2)cc1`, the pKi is 7.93.

In the case of `CN(C)c1ccc(/C=C/C(=O)/C=C/c2ccc[nH]2)cc1`, the pKi is 8.24.

The compound `CN(C)c1ccc(/C=C/C(=O)/C=C/c2cc(Br)ccc2O)cc1` had a pKi of 7.79.

`CN(C)c1ccc(/C=C/C(=O)/C=C/c2ccc(Br)nc2)cc1` gave a pKi of 8.64.

With `CN(C)c1ccc(/C=C/C(=O)/C=C/c2cccc(N(C)C)c2)cc1`, the pKi was 8.10.

Turning to `COc1ccc(/C=C/C(=O)/C=C/c2ccc(OC)cc2)cc1`, the pKi was 8.19.

As for `CN(C)c1ccc(/C=C/C(=O)/C=C/c2ccccc2OCc2ccccc2)cc1`, the pKi was 7.73.

With `CN(C)c1ccc(/C=C/C(=O)/C=C/c2ccc(OCCF)cc2)cc1`, the pKi is 8.25.

Turning to `CN(C)c1ccc(/C=C2\CCC/C(=C\c3ccc(N(C)C)cc3)C2=O)cc1`, the pKi was 9.00.

Compound `COc1ccc(/C=C2\CCC/C(=C\c3ccc(OC)cc3)C2=O)cc1` gave a pKi of 7.61.

In turn, `Nc1ccc(/C=C/C(=O)/C=C/c2ccc(I)cc2)cc1` gave a pKi of 8.15.

In turn, `CN(C)c1ccc(/C=C/C(=O)/C=C/c2ccc(C(F)(F)F)cc2)cc1` gave a pKi of 9.10.

Compound `COc1cc(/C=C/C(=O)CC(=O)/C=C/c2ccc(O)c(OC)c2)ccc1O` [CURCUMIN] showed a pKi of 7.30.

Turning to `CN(C)c1ccc(/C=C/C(=O)/C=C/c2ccc(N)cc2)cc1`, the pKi is 8.43.

`CNc1ccccc1/C=C/C(=O)/C=C/c1ccc(N(C)C)cc1` had a pKi of 5.58.

`COc1ccc(/C=C/C(=O)/C=C/c2ccc(N(C)C)cc2)c(OC)c1` had a pKi of 8.55.

Compound `CN(C)c1ccc(/C=C/C(=O)/C=C/c2ccccc2N)cc1` showed a pKi of 8.08.

For `CN(C)c1ccc(/C=C/C(=O)/C=C/c2c(Cl)cccc2Cl)cc1`, the pKi is 7.73.

Compound `COc1ccc(/C=C/C(=O)/C=C/c2ccc(N(C)C)cc2)cc1OC` gave a pKi of 8.27.

`CCN(CC)c1ccc(/C=C/C(=O)/C=C/c2ccc(N(C)C)cc2)cc1`: the pKi is 7.80.

`CNc1cccc(/C=C/C(=O)/C=C/c2ccc(N(C)C)cc2)c1` showed a pKi of 8.09.

As for `CN(C)c1ccc(/C=C/C(=O)/C=C/c2ccc(C(=O)O)cc2)cc1`, the pKi is 7.11.

Consider `CN(C)c1ccc(/C=C/C(=O)/C=C/c2ccc3c(c2)OCO3)cc1`, for which the pKi is 8.74.

`CN(C)c1ccc(/C=C/C(=O)/C=C/c2ccccc2O)cc1` gave a pKi of 7.55.

In the case of `CN(C)c1ccc(/C=C/C(=O)/C=C/c2ccc(OC(c3ccccc3)(c3ccccc3)c3ccccc3)cc2)cc1`, the pKi is 8.55.

With `COc1cc(/C=C/C(=O)/C=C/c2ccc(N(C)C)cc2)cc(OC)c1OC`, the pKi was 8.28.

Turning to `CN(C)c1ccc(/C=C/C(=O)/C=C/c2cccc(Br)c2)cc1`, the pKi was 8.72.

Take `CN(C)c1ccc(/C=C/C(=O)/C=C/c2ccc(N(C)C)cc2)cc1`: the pKi is 8.57.

In turn, `CN(C)c1ccc(/C=C/C(=O)/C=C/c2ccc(N(c3ccccc3)c3ccccc3)cc2)cc1` had a pKi of 6.88.

On to `CN(C)c1ccc(/C=C/C(=O)/C=C/c2ccc([N+](=O)[O-])cc2)cc1`, for which the pKi was 8.28.

On to `CN(C)c1ccc(/C=C/C(=O)/C=C/c2cccc(Oc3ccccc3)c2)cc1`, for which the pKi is 8.42.

`O=C1/C(=C/c2ccccc2)CCC/C1=C\c1ccccc1` [2,6-DIBENZYLIDENECYCLOHEXANONE]: the pKi was 6.15.

In turn, `CN(C)c1ccc(/C=C/C(=O)/C=C/c2ccc(Cl)nc2)cc1` showed a negative-log Ki (pKi) of 8.66.

With `CN(C)c1ccc(/C=C/C(=O)/C=C/c2cccc(N)c2)cc1`, the pKi was 7.86.

The compound `COc1ccc2cc(/C=C/C(=O)/C=C/c3ccc(N(C)C)cc3)ccc2c1` gave a pKi of 8.60.

`CN(C)c1ccc(/C=C/C(=O)/C=C/c2ccccc2Cl)cc1` had a pKi of 9.05.
